Test results published in ChEMBL document CHEMBL4145532, “Design and synthesis of new potent N,N-bis(arylalkyl)piperazine derivatives as multidrug resistance (MDR) reversing agents” (Eur J Med Chem, 2018).
Active and inactive are the calls of the source. The calls are words filed in the database; no cut-off is given here.

Legend:
[1] = Half life in human plasma up to 1 uM by LC-MS/MS analysis; format: ADME, cell-free
Procedure, shortened: (§1)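 Analyte at 1 μM was placed in PBS, pooled human plasma (healthy male volunteers) or Sprague-Dawley male rat plasma. Samples were incubated at 37 °C for 0, 30, 60 and 120 min in triplicate. Internal standard was added, samples were centrifuged, and supernatants were dried and redissolved in 10 mM formic acid water:acetonitrile 80:20. Quantitation was by LC-MS/MS, positive ESI, MRM. Plasma hydrolytic activity was checked with ketoprofen ethyl ester or enalapril.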

[2] = Half life in Sprague-Dawley rat plasma up to 1 uM by LC-MS/MS analysis; format: ADME, cell-free; procedure, shortened: as §1
Homo sapiens [3] = organism: Homo sapiens; test: Inhibition of P-gp in human K562/Dox cells assessed as potentiation of doxorubicin-induced cytotoxicity by measuring ratio of doxorubicin IC50 to doxorubicin IC50 in presence of test compound at 0.1 uM after 72 hrs by MTT assay; format: cell-based
Procedure, shortened: (§2)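 K562/DOX cells were exposed 72 h to doxorubicin (0.0001–100 μM) with or without modulator at 0.1, 1.0 or 3.0 μM, then read by MTT at 570 nm. Reversal fold is doxorubicin IC50 without modulator divided by IC50 with modulator. Quadruplicate cultures, at least three determinations.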

Homo sapiens [4] = organism: Homo sapiens; test: Inhibition of P-gp in human K562/Dox cells assessed as increase in Rh-123 accumulation at 1 uM preincubated for 15 mins followed by Rh-123 addition measured after 30 to 60 mins by FACS analysis; format: cell-based
Procedure, shortened: (§3)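 Cells (K562/DOX or parental K562) got modulator at 1.0 μM, with 15 min pre-exposure, then were loaded with 5.0 μM rhodamine-123 for 30 min at 37 °C in 5% CO2. After washing, cells sat in Rh-123-free medium with or without modulator for 30 or 60 min efflux. Cells were washed in ice-cold PBS and read by flow cytometry (≥20,000 gated events). MFI ratio is median fluorescence of treated over untreated control.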

Homo sapiens [5] = organism: Homo sapiens; test: Inhibition of P-gp in human K562/Dox cells assessed as potentiation of doxorubicin-induced cytotoxicity by measuring ratio of doxorubicin IC50 to doxorubicin IC50 in presence of test compound at 3 uM after 72 hrs by MTT assay; format: cell-based; procedure, shortened: as §2
Homo sapiens [6] = organism: Homo sapiens; test: (§4) Inhibition of P-gp in human K562/Dox cells assessed as potentiation of doxorubicin-induced cytotoxicity after 72 hrs by MTT assay; format: cell-based
Procedure, shortened: (§5)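 Doxorubicin (0.0001–100 μM) was tested alone or combined with modulator at 0.1, 1.0 or 3.0 μM on K562/DOX or parental K562 cells, seeded at 10^4 cells/well. Plates ran 72 h at 37 °C in 5% CO2, followed by 3 h MTT, acidified isopropanol and A570. Doxorubicin IC50 was taken as mean ± SE of at least three determinations with quadruplicate cultures.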

[7] = Half life in PBS up to 1 uM by LC-MS/MS analysis; format: physicochemical; procedure, shortened: as §1
K562 [8] = test: Cytotoxicity against human K562 cells at 0.1 to 3 uM after 72 hrs by MTT assay; format: cell-based; details: k562, 72 h
Procedure, shortened: (§6)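 Compounds were given alone at 0.1, 1.0 and 3.0 μM to parental K562 and to P-gp-overexpressing K562/DOX cells. Exponential-phase cells were seeded at 10^4 cells/well and kept 72 h at 37 °C in 5% CO2. MTT was then added for 3 h, formazan was dissolved in acidified isopropanol, and absorbance was read at 570 nm.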

K562 [9] = test: Inhibition of Rh-123 efflux in human K562 cells at 1 uM preincubated for 15 mins followed by Rh-123 addition for 30 mins and subsequent replacement in Rh-123 free medium measured after 30 to 60 mins by FACS analysis; format: functional, cell-based; procedure, shortened: as §3
K562 [10] = test: Potentiation of doxorubicin-induced cytotoxicity against human K562 cells at 1 uM after 72 hrs by MTT assay; format: functional, cell-based; procedure, shortened: as §5
K562 [11] = test: Potentiation of doxorubicin-induced cytotoxicity against human K562 cells at 0.1 to 3 uM after 72 hrs by MTT assay; format: functional, cell-based; procedure, shortened: as §5
[12] = Cytotoxicity against human K562/Dox cells at 0.1 to 3 uM after 72 hrs by MTT assay; format: cell-based; procedure, shortened: as §6
K562 [13] = test: Induction of Rh-123 accumulation in human K562 cells at 1 uM preincubated for 15 mins followed by Rh-123 addition and measured after 30 mins by FACS analysis; format: functional, cell-based; procedure, shortened: as §3
Homo sapiens [14] = organism: Homo sapiens; test: (§7) Inhibition of P-gp in human K562/Dox cells assessed as reduction in Rh-123 efflux by measuring mean fluorescence intensity at 1 uM preincubated for 15 mins followed by Rh-123 addition for 30 mins and subsequent replacement in Rh-123 free medium measured after 60 mins by FACS analysis; format: cell-based
Procedure, shortened: (§8)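 K562/DOX cells pretreated with modulator (1.0 μM) 15 min before loading with 5.0 μM rhodamine 123 for 30 min at 37 °C, 5% CO2. Washed, then held in Rhd 123-free medium with or without modulator for 30 or 60 min. Cells washed in ice-cold PBS and analysed by flow cytometry (≥20,000 gated events). MFI ratio = median fluorescence of treated/untreated control. Mean ± SE, three independent experiments.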

Homo sapiens [15] = organism: Homo sapiens; test: (§9) Inhibition of P-gp in human K562/Dox cells assessed as reduction in Rh-123 efflux by measuring mean fluorescence intensity at 1 uM preincubated for 15 mins followed by Rh-123 addition for 30 mins and subsequent replacement in Rh-123 free medium measured after 30 mins by FACS analysis; format: cell-based; procedure, shortened: as §8
Homo sapiens [16] = organism: Homo sapiens; test: Inhibition of P-gp in human K562/Dox cells assessed as potentiation of doxorubicin-induced cytotoxicity by measuring ratio of doxorubicin IC50 to doxorubicin IC50 in presence of test compound at 1 uM after 72 hrs by MTT assay; format: cell-based; procedure, shortened: as §2
[17] = as §4; format: cell-based; details: K562, 72 h; procedure, shortened: as §5
Homo sapiens [18] = organism: Homo sapiens; test: as §7, with “measuring increase in” for “measuring”, “analysis relative to control” for “analysis”; format: cell-based; procedure, shortened: as §3
Homo sapiens [19] = organism: Homo sapiens; test: as §9, with “measuring increase in” for “measuring”, “analysis relative to control” for “analysis”; format: cell-based; procedure, shortened: as §3
[20] = Cytotoxicity against human K562/Dox cells at 3 uM after 72 hrs by MTT assay relative to control; format: cell-based; procedure, shortened: as §6

Row | Structure (SMILES) | half-life [1] | half-life [2] | Ratio IC50 (Homo sapiens [3]) | P-gp inhibition activity call (increase in Rh-123 accumulation) (Homo sapiens [4]) | Ratio IC50 (Homo sapiens [5]) | inhibition (Homo sapiens [6]) | half-life [7] | Activity (K562 [8]) | inhibition (K562 [9]) | Activity (K562 [10]) | Activity (K562 [11]) | Activity [12] | Activity (K562 [13]) | Flu intensity (Homo sapiens [14]) | Flu intensity (Homo sapiens [15]) | Ratio IC50 (Homo sapiens [16]) | EC50 [17] | fold change (FC) (Homo sapiens [18]) | fold change (FC) (Homo sapiens [19]) | Activity [20]
1 | CCOC(=O)C(C)c1cccc(C(=O)c2ccccc2)c1 (stereo not drawn) | 1.83 h | – | – | – | – | – | – | – | – | – | – | – | – | – | – | – | – | – | – | –
2 | CCOC(=O)[C@H](CCc1ccccc1)N[C@@H](C)C(=O)N1CCC[C@H]1C(=O)O | – | 0.417 h | – | – | – | – | – | – | – | – | – | – | – | – | – | – | – | – | – | –
3 | COc1cc(/C=C/CN2CCN(Cc3c4ccccc4cc4ccccc34)CC2)cc(OC)c1OC | > 4 h | > 4 h | 1.7 | Active | 22 | Dose-dependent effect | > 4 h | Non-Toxic | inactive | inactive | inactive | Non-Toxic | inactive | 2.4 | 7.5 | 8.8 | – | – | – | –
4 | COc1ccc(C(CCCN2CCN(C/C=C/c3cc(OC)c(OC)c(OC)c3)CC2)c2ccc(OC)cc2)cc1 | > 4 h | > 4 h | 1.9 | Active | 44 | Dose-dependent effect | > 4 h | Non-Toxic | inactive | inactive | inactive | Non-Toxic | inactive | 49.9 | 108 | 12.9 | 2700 nM | 50 | 100 | –
5 | COc1cc2c(cc1OC)CN(CCc1ccc(NC(=O)c3cc(OC)c(OC)cc3NC(=O)c3cnc4ccccc4c3)cc1)CC2 | – | – | – | – | – | – | – | – | – | – | – | – | – | – | – | 31.4 | – | – | – | –
6 | COc1ccc(C(CCCN2CCN(Cc3cc(OC)c(OC)c(OC)c3)CC2)c2ccc(OC)cc2)cc1 | > 4 h | > 4 h | 1.2 | Active | 73.3 | Dose-dependent effect | > 4 h | Non-Toxic | inactive | inactive | inactive | – | inactive | 11.1 | 30 | 10.5 | 1900 nM | 10 | 30 | <= 30%
7 | COc1ccc(C(CCCN2CCN(CCOc3cc(OC)c(OC)c(OC)c3)CC2)c2ccc(OC)cc2)cc1 | > 4 h | > 4 h | 2.4 | Active | 8.8 | Dose-dependent effect | > 4 h | Non-Toxic | inactive | inactive | inactive | Non-Toxic | inactive | 1.4 | 5.5 | 4.5 | – | – | – | –
